Inconclusive results are not listed.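 Rule for the calls, unless noted: active = viability at or below 27.92% in each of two runs, the all-compound median minus 4 SD; inconclusive = no clear call, values can overlap the other calls; inactive = the rest.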
Columns and labels:
[1] = S. cerevisiae growth inhibition in permissive medium (OD615), pilot counter-assay for S. cerevisiae lifespan shortening project, permissive growth control (AID 705;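 active = growth inhibition above 25% in both replicates, a cutoff set 3 SD above the mean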); settings: OD615, 24 h, at 10 µM, stronger effect = higher value
In short: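 Material: engineered DeaD yeast; compound dosing: one dose 10 µM, DMSO 0.25% final; measure: yeast growth inhibition indicated by reduced 24 h OD615; detection: OD615 turbidity read; incubation: cells pre-grown 4 h, then 24 h compound exposure, 30 °C humidified; medium: permissive synthetic complete medium with raffinose and galactose carbon sources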

[2] = S. cerevisiae growth inhibition in restrictive medium, OD615, pilot screen, restrictive growth control, yeast lifespan reduction project (AID 706;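 active = growth inhibition above a set limit, 3 SD over mean compound inhibition, in both replicates, cut at about 43% in these data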;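 note: modified DeaD lifespan yeast strain shifted to restrictive glucose medium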); settings: OD615, 48 h, at 10 µM, stronger effect = higher value
In short: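 material = engineered S. cerevisiae DeaD strain | medium = glucose-based CSMM-D restrictive medium | times = 4 h pre-incubation, 48 h exposure at 30 °C | technique = OD615 absorbance reading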

[3] = doxorubicin toxicity protection in MRP-1 cells – H69AR cells, CellTiter-Glo, duplicate, MRP-1 activator project, pilot screen (AID 807;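 active = viability increase at or above a cutoff of the median across tested compounds plus 3 SD, cut at about 8.5% in these data, passing the limit was not always enough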;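 note: compound pretreatment 18-22 h then 72 h combined with doxorubicin; 0% = doxorubicin alone and 100% = vehicle without doxorubicin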); settings: H69AR viability with doxorubicin, CellTiter-Glo luminescence; at 10 µM; stronger effect = higher value
[4] = viability of HCT116 without oncogenic beta-catenin – human colon tumor cells, pilot screen (AID 823;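 active = cell viability at or below a set limit in both duplicate runs, the limit being the all-compound median minus 4 SD, cut at about 23% in these data, passing the limit was not always enough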;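 note: 0% = wells killed by 20 µM Hyamine and 100% = untreated DMSO cell wells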); settings: HCT116 beta-catenin knockout viability, CellTiter-Glo, 60 h; at 10 µM; stronger effect = lower value
[5] = viability of PTEN-null HCT116 cells – cell-based, HCT116 clonal line, CellTiter-Glo, pilot screen (AID 824); settings: HCT116 PTEN-deleted viability, 60 h, at 10 µM, stronger effect = lower value;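 note: 0% = 20 µM Hyamine control and 100% = vehicle cell control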
[6] = RAM pathway blockade in budding yeast – dse1pr::URA3 reporter, 5-FOA selection, pilot screen (AID 869;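 active = inhibition over a set limit, the all-compound mean plus 3 SD, in both replicate runs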;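 note: 0% = DMSO wells with no growth and 100% = 10 µM 1-NA-PP1 with full growth; RAM network block rescues cells from 5-FOA so hits raise OD615 growth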); settings: S. cerevisiae dse1pr::URA3 5-FOA growth, OD615, 2 d; at 10 µM; stronger effect = higher value; strain carries analog-sensitive mutant Cbk1 kinase
[7] = RAM signaling pathway blockade in yeast – S. cerevisiae, Pdr1DBD-CYC8 efflux-inhibited sensitized strain, primary screen (AID 1298;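 active = RAM network inhibition above 8.4% in each of two replicates, 3 SD over the compound average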;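 note: 0% = DMSO untreated cells without growth and 100% = 10 µM 1-NA-PP1 full growth; higher means more yeast growth rescued from 5-FOA killing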); settings: S. cerevisiae cbk1-as DSE1-URA3 strain, 5-FOA growth OD615, 2 d; at 50 µM; stronger effect = higher value

Cc1cc(O)c(C=Nc2cccc(Cl)c2)c(=O)o1
inactive: growth inhibition [1] 4.66% | growth inhibition [2] 4.37% | viability increase [3] -3.17% | viability [4] 102% | viability [5] 94.1% | inhibition [6] 3.11% | RAM network inhibition [7] -0.93%

COc1ccc(NC(=O)Nc2ccc(OCC(=O)N3CCOCC3)cc2)cc1OC
inactive: growth inhibition [1] -13% | growth inhibition [2] -1.38% | viability increase [3] -2.34% | viability [4] 88.4% | viability [5] 90.5% | inhibition [6] 0.595% | RAM network inhibition [7] 0.11%

CC(C)Sc1nnc(NC(=O)C2CC2)s1
inactive: growth inhibition [1] -12.6% | growth inhibition [2] -3.5% | viability increase [3] -0.09% | viability [4] 98.1% | viability [5] 102% | inhibition [6] 1.93% | RAM network inhibition [7] 3.62%

COC(=O)C1=CN(C(C)C)C=C(C(=O)OC)C1c1cccc(OC)c1
inactive: growth inhibition [1] -3.31% | growth inhibition [2] -9.06% | viability increase [3] -4.15% | viability [4] 73.8% | viability [5] 63.2% | inhibition [6] 0.405% | RAM network inhibition [7] 5.46%

Cc1ccc2nc(NC(=O)c3ccc(Cl)s3)sc2c1
inactive: growth inhibition [1] -17.2% | growth inhibition [2] -14.8% | viability increase [3] -6.45% | viability [4] 64.5% | viability [5] 63% | inhibition [6] 1.35% | RAM network inhibition [7] 2.06%

CCNc1nc(C)c2cc(Br)c(=O)n(CC)c2n1
inactive: growth inhibition [1] -2.64% | growth inhibition [2] -8.07% | viability increase [3] -6.29% | viability [4] 66.4% | viability [5] 64.6% | inhibition [6] 0.44% | RAM network inhibition [7] 7.93%

O=C1c2ccccc2C(O)N1Cc1ccco1 (stereo not given)
inactive: growth inhibition [1] 5.97% | growth inhibition [2] -0.555% | viability increase [3] -2.36% | viability [4] 93.6% | viability [5] 94.6% | inhibition [6] 0.695% | RAM network inhibition [7] 0.68%

c1ccc(COc2nsnc2N2CCOCC2)cc1
inactive: growth inhibition [1] 6.21% | growth inhibition [2] 13.8% | viability increase [3] -1.67% | viability [4] 107% | viability [5] 86.5% | inhibition [6] 0.145% | RAM network inhibition [7] 1.41%

CCCNC(=O)N1CCN(c2nc(C(C)C)c3c(c2C#N)CC(C)(C)OC3)CC1
inactive: growth inhibition [1] -12.9% | growth inhibition [2] -6.2% | viability increase [3] 2.34% | viability [4] 68.8% | viability [5] 61.5% | inhibition [6] 2.17% | RAM network inhibition [7] 8.42%

O=C(Cc1cc(=O)[nH]c(=O)[nH]1)N1CCN(C(=O)c2ccco2)CC1
inactive: growth inhibition [1] -10.2% | growth inhibition [2] -26.6% | viability increase [3] -2.96% | viability [4] 95.6% | viability [5] 95.6% | inhibition [6] 0.59% | RAM network inhibition [7] 1.53%

CC(=O)Nc1ccc(S(=O)(=O)N2CCN(c3ccc(C)c(Cl)c3)CC2)cc1
inactive: growth inhibition [1] -14.6% | growth inhibition [2] 6.34% | viability increase [3] 0.47% | viability [4] 98.3% | viability [5] 85.4% | inhibition [6] 1.71% | RAM network inhibition [7] 1.14%

COc1ccccc1N1CCN(C(=O)c2ccc(Br)s2)CC1
inactive: growth inhibition [1] -10.4% | growth inhibition [2] -6.29% | viability increase [3] -1.58% | viability [4] 87% | viability [5] 91.1% | inhibition [6] 1.69% | RAM network inhibition [7] 6.83%

C=CCn1c(SCC(=O)N2CCOCC2)nc(O)c(Cc2ccccc2)c1=O
inactive: growth inhibition [1] -12.9% | growth inhibition [2] -8.77% | viability increase [3] 1.77% | viability [4] 99.4% | viability [5] 98.5% | inhibition [6] 1.49% | RAM network inhibition [7] 1.73%

O=C(C1CCN(S(=O)(=O)c2ccc(F)cc2)CC1)N1CC=C(c2ccccc2)CC1
inactive: growth inhibition [1] -0.895% | growth inhibition [2] -21% | viability increase [3] -2.73% | viability [4] 91% | viability [5] 89.7% | inhibition [6] 1.03% | RAM network inhibition [7] 1.27%

Cc1cc(NC(=O)c2ccccc2)sc1C
inactive: growth inhibition [1] -5.22% | growth inhibition [2] 3.02% | viability increase [3] -3.69% | viability [4] 70.7% | viability [5] 70% | inhibition [6] -1.59% | RAM network inhibition [7] -1.89%
